Results as given in BindingDB's records for doi:10.1021/jm200590k (University of Eastern Finland, 2011).

Biological target: T1, NAD-dependent protein deacetylase sirtuin-2 (Homo sapiens, UniProt Q8IXJ6)
T1 sequence (Q8IXJ6 whole entry): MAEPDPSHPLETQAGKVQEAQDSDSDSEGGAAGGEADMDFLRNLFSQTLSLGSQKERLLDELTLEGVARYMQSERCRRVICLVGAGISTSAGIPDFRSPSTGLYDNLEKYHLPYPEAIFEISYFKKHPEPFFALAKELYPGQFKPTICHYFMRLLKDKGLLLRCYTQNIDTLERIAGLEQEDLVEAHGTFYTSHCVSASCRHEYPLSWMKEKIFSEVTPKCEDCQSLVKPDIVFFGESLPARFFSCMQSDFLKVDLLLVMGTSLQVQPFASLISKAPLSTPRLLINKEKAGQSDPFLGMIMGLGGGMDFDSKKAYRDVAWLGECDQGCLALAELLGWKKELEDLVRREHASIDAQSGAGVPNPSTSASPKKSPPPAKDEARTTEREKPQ
Assay: Inhibition of recombinant GST-tagged SIRT2 at 200 uM after 1 hr by Fluor de Lys-based fluorescence assay
Method in brief: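 Single-point Fluor de Lys test at 200 μM: GST-SIRT1 (40 μM KI177 substrate) or GST-SIRT2 (138 μM KI179 substrate), 500 μM NAD+, BSA-supplemented buffer, 5 min rt preincubation, enzyme-started 1 h at 37 °C. Developer with 2 mM nicotinamide 45 min 37 °C; fluorescence ex 355/em 460 nm. Percent inhibition ± standard deviation.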

SMILES | Inhibition
CC(=S)NCCCC[C@H](NC(=O)[C@H](N)Cc1ccccc1)C(=O)N[C@@H](C)C(=O)O | 22.4%
CC(=S)NCCCC[C@H](NC(=O)OCc1ccccc1)C(=O)NC1CCCCC1 | 57.2%
CC(=S)NCCCC[C@H](N)C(=O)N[C@@H](C)C(=O)O | 2%
